Most compounds without a hit are left out; they make up all but 2.7% or so of the library.
S100A4 inh HTS: inhibitors of S100A4-myosin IIA peptide binding, primary screen, biochemical, fluorescence polarization, TAMRA-MyoIIA peptide. 0.14% of 360,000 active. AID 652163, 2013. Protein S100-A4 (Homo sapiens), P26447. inhibition, % at 10.7 µM;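 active means mean inhibition of at least 70% across replicates, with every replicate also reaching that level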
Target sequence (P26447 whole entry, looked up): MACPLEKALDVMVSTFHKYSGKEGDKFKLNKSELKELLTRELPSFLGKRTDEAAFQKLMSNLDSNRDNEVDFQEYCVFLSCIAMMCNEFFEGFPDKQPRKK
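Material: S100A4 monomer (human). Medium: Calcium-containing HEPES buffer, pH 7.2. Probe or stimulus: labelled myosin peptide probe, 5 nM. Compound dosing: one concentration per compound. Timing: polarization read 5 min after assay mix addition, stable 5–60 min. Benchmarks: DMSO as neutral control, TFP as positive control.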
FGF22 binding: binders of human FGF22 protein, primary screen, FGF22 synaptogenesis inhibitor project, biophysical, thermal shift, single point. Fibroblast growth factor 22 (Homo sapiens), Q9HCT0. recombinant FGF22 thermal shift, SYPRO orange fluorescence; percent of sucrose octasulfate shift, DMSO zero. activity (Tm shift, normalised), % at 9.99 µM. 1.5% of 340,000 active. AID 651658, 2012;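 active means mean Tm shift, scaled 0 neutral to 100 positive control, at about 1.3% or above, every replicate too, limit read from the data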
Target sequence (Q9HCT0 whole entry, looked up): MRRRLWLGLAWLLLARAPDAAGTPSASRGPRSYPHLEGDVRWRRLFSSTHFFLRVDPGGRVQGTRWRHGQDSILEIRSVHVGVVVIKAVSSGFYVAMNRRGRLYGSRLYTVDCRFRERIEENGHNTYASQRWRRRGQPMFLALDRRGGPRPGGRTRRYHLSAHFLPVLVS
CFTR F508del cor: F508del CFTR correction, initial screen, CFBE line, single point; CFBE cells, YFP halide quenching; stimulated with forskolin plus potentiator P3; % fluorescence drop versus neutral controls; activity (quench increase), % at 7.58 µM; 0.36% of 350,000 active;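 active means mean added fluorescence quench of at least 8% versus neutral control, with both replicates also reaching 8%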;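 further: cells transiently co-express mutant CFTR-F508del with the halide-sensitive YFP; corrector assay measuring rescue of mutant channel to the surface after 24 h compound exposure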
E-sel inducer: E-selectin induction in HUVECs, primary screen, imaging, HUVEC, immunofluorescence imaging, single point; P16581; normalized: neutral wells 0, TNF-alpha wells 100; activation, % at 7.58 µM; 0.37% of 260,000 active; AID 686992, 2013;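 active means mean E-selectin-positive cell signal at least 10% of the positive control, reached in at least 60% of replicates, without over 20% cell loss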
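Test system – human umbilical vein endothelial cells (HUVEC), E-selectin induction · Input – 3,000 HUVEC seeded per well · Buffer or medium – EGM-2, gelatin · Compound dosing – single-point compound dose · Detection – immunofluorescence imaging · Measure – percent E-selectin-positive cells · Controls – TNF-alpha high, DMSO low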
HIV Env fusion: inhibitors of HIV-1 Env-driven cell-cell fusion, primary screen, HeLa-JRFL effector, CEM21 target cells, luciferase. inhibition, % at 12.3 µM. 1.1% of 360,000 active;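 active means mean replicate inhibition score of at least 50 and every replicate individually at or above 50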
Each line names hits and unclear results; the compound was inactive in the other large screens; [ ] = another dose, or the depositor's remark.

CCN(CC)S(=O)(=O)c1ccc(OC(C)C)c(NC(=O)c2c3c(nc4ccccc24)CCN(Cc2ccccc2)C3)c1	HIV Env fusion 58.9
CN(C)c1ccc(C=Cc2nccc3ccccc23)cc1	S100A4 inh HTS 88
O=C(NCC[C@H]1CC[C@@H](NC(=O)C2CCCC2)[C@@H](CO)O1)c1ccc(F)cc1	none
CCC(C)N(C(=O)CSc1ccc(NC(C)=O)cc1)C1CCS(=O)(=O)C1 (configuration not stated)	FGF22 binding 43
Cc1cc(NO)c(C(C)C)cc1N=O	HIV Env fusion 66.5 (no result: CFTR F508del cor)
O=C(Cc1ccncc1)NCC[C@@H]1CC[C@H](NC(=O)C2CCOCC2)[C@H](CO)O1	none
C[C@@H]1CCCCO[C@H](CN(C)C(=O)Nc2ccccc2)[C@@H](C)CN([C@@H](C)CO)C(=O)c2cc(NS(C)(=O)=O)ccc2O1	none
Cc1onc(-c2ccccc2)c1C(=O)NC(=S)NNC(=O)c1ccccc1O	none (no result: CFTR F508del cor, E-sel inducer)
CCOc1ccc(NC(=O)NCc2ccccn2)cc1	HIV Env fusion 57.5
CC(C)(C)OC(=O)N(CCc1ccccc1)Cc1cccc(OCc2cccc(NC(=O)c3ccccc3)c2)c1	HIV Env fusion 66
Nc1cc2ccncc2c2ccccc12	HIV Env fusion 62 (no result: CFTR F508del cor)
CC(C)C[C@H]1CNC(=S)N1C[C@H]1CCCN1C[C@H](Cc1ccccc1)N1C[C@H](Cc2ccc(O)cc2)N(CC2CCCCCC2)C1=S	none (no result: E-sel inducer)
C[C@@H]1CN([C@@H](C)CO)C(=O)c2cccc(NS(=O)(=O)c3ccccc3)c2O[C@H]1CN(C)Cc1ccc(Cl)c(Cl)c1	none (no result: E-sel inducer)
O=C(NC1CCCc2ccccc21)C1CCN(c2c3c(nc4ncnn24)CCC3)CC1 (configuration not stated)	none (no result: E-sel inducer, HIV Env fusion)
O=C(CN1CCCN(Cc2ccc(F)cc2Cl)C1=O)NC1CCCCCCC1	HIV Env fusion 72 (no result: S100A4 inh HTS, FGF22 binding, CFTR F508del cor, E-sel inducer)
CCCCN(C)C(=O)C(Cc1ccccc1)NS(=O)(=O)c1ccc2c(c1)CCC(=O)N2 (configuration not stated)	HIV Env fusion 67 (no result: E-sel inducer)
COc1ccc(S(=O)(=O)Nc2ccc3c(c2)C(=O)N([C@H](C)CO)C[C@@H](C)[C@H](CN(C)C(=O)Nc2ccc(C(F)(F)F)cc2)OCCCC[C@H](C)O3)cc1	none
Cc1ccc(S(=O)(=O)NCC(=O)OCC(=O)N2CC(=O)Nc3ccccc32)cc1	none (no result: E-sel inducer)
C[C@H](CO)N1C[C@H](C)[C@@H](CN(C)C(=O)Nc2ccc(C(F)(F)F)cc2)OCCCC[C@H](C)Oc2ccc(NC(=O)Nc3ccc(F)cc3)cc2C1=O	CFTR F508del cor 9.3
CCCNC(=O)C[C@H]1C[C@H]2c3cc(NC(=O)CN(C)C)ccc3O[C@H]2[C@@H](CO)O1	HIV Env fusion 80[16.7 µM] (no result: S100A4 inh HTS)
Cc1nc2c(-c3ccc(F)cc3)c(C)nn2c(C)c1CCC(=O)N1CCN(c2ccccc2)CC1	none
C[C@@H]1CN([C@@H](C)CO)C(=O)Cc2cc(NS(=O)(=O)c3ccc(Cl)cc3)ccc2O[C@@H]1CN(C)C(=O)Nc1cccc2ccccc12	none
C[C@@H]1CN([C@@H](C)CO)C(=O)Cc2cc(NC(=O)Nc3cccc4ccccc34)ccc2O[C@@H]1CN(C)S(=O)(=O)c1ccc(F)cc1	none
COc1ccc(NC(=O)CSc2ccc3ccccc3c2)cc1S(=O)(=O)N1CCCCC1	HIV Env fusion 55.8 (no result: CFTR F508del cor, E-sel inducer)
O=C(c1ccccc1)N1CCSC1=S	none (no result: S100A4 inh HTS, FGF22 binding, CFTR F508del cor, E-sel inducer)
COc1cccc(-c2cnc3c(c2)C(=O)N([C@H](C)CO)C[C@H](C)[C@H](CN(C)C(=O)Nc2cccc4ccccc24)O3)c1	HIV Env fusion 89[16.7 µM]
C[C@H](O)[C@@H]1C(=O)N2CCc3c([nH]c4cccc(-c5ccccc5)c34)[C@@H]2C[C@@H]1N(C)C(=O)NC1CCCCC1	HIV Env fusion 60.6
COCC(=O)Nc1ccc2c(c1)OC[C@H](C)N(CC1CC1)C[C@H](C)[C@@H](OC)CN(C)C2=O	none (no result: FGF22 binding, HIV Env fusion)
COc1ccccc1S(=O)(=O)N[C@H]1CC[C@H](CC(=O)N2CCN(C)CC2)O[C@H]1CO	HIV Env fusion 62[16.7 µM]
